An excerpt weighted towards active compounds, which were near 2.8% of everything screened.
EP2 antag = EP2 receptor (human) inhibition; P43116; AID 1422; 0.52% of 260,000 active; C6 glioma cells expressing human EP2, cAMP TR-FRET; cells stimulated with saturating PGE2; inhibition, % at 25 µM;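 active means percent inhibition above 40 after rounding to a whole number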;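 further: rat C6 glioma host cells with rolipram phosphodiesterase inhibitor present; the protocol text gives 20 µM as final concentration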
Target sequence (P43116 whole entry, looked up): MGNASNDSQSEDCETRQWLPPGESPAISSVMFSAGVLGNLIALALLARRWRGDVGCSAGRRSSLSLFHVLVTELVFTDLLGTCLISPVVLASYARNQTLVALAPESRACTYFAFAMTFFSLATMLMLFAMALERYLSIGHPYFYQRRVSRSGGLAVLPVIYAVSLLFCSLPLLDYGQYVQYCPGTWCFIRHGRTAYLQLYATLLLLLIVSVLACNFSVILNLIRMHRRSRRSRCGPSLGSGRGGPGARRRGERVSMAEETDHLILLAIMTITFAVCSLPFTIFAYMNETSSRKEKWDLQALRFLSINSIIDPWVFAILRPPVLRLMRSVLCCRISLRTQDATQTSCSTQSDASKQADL
EP2 modulator = modulates human prostaglandin E2 receptor EP2 signaling; P43116; EP2-expressing cells, cAMP HTRF FRET, PGE2 co-stimulation; induction, % at 25 µM; 0.83% of 260,000 active; AID 940;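 active means compounds whose cAMP rise, as percent of the full-agonist control response, exceeds 60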;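 further: rat C6 glioma line stably carrying human EP2 under a CMV promoter; the protocol text gives 20 µM as final concentration; 100% = response of wells given 1 µM PGE2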
NPY-Y1 antag = antagonists of human neuropeptide Y receptor Y1; HEK293-CNG Y1 cells, membrane potential fluorescence; NPY at EC95, then isoproterenol; inhibition, % at 3.6 µM; 1% of 200,000 active; AID 1040;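 active means inhibition above the campaign mean inhibition of all tested compounds plus 3 SD, cut at about 20% in these data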;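 further: 0% = DMSO wells given NPY plus isoproterenol and 100% = isoproterenol alone without NPY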
Target sequence (P25929 whole entry, looked up): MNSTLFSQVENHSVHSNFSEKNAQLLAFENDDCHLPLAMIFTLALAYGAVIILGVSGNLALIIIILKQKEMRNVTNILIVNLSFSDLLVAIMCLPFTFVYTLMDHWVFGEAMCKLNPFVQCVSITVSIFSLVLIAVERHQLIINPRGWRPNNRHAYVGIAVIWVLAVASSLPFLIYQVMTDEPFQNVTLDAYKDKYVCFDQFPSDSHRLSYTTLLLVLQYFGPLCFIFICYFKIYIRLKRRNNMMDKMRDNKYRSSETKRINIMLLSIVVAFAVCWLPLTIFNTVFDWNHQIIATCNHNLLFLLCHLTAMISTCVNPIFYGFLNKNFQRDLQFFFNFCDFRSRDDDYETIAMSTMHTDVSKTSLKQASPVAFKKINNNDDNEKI
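Material: HEK293 cells co-expressing NPY Y1 receptor and cyclic-nucleotide gated channel. Timing: compound incubation 1 h at room temperature, readout 45 min post-stimulation. Signal: fluorescence, membrane potential probe.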
NPY-Y1 PAM-ag = human NPY-Y1 potentiation or agonism, primary screen. P25929. NPY-Y1 expressing cells, potentiator/agonist activation. activation, % at 3.6 µM. 0.37% of 220,000 active; in the data active means activation above about 33%, passing the limit was not always enough;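 further: cells stimulated with NPY at EC10 then isoproterenol at EC100; 0% = low agonist plus stimulus and 100% = saturating agonist plus stimulus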
NPY-Y2 PAM-ag = human NPY-Y2 potentiation or agonism, primary screen | cells expressing NPY-Y2, potentiator/agonist read-out | activation, % at 3.6 µM | 0.45% of 220,000 active; in the data active means activation above about 27%;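 further: cells stimulated with NPY near EC25 plus isoproterenol at EC100; 0% = vehicle plus submaximal agonist and 100% = vehicle plus saturating agonist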
NPY Y2 blocker = NPY-Y2 (human) receptor antagonism | P49146 | 0.99% of 140,000 active | NPY-Y2 expressing cells, antagonist mode | inhibition, % at 2.7 µM;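 further: 0% = vehicle with agonist challenge and 100% = reference antagonist with challenge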
NPY-Y1 ant conf = confirmation of human neuropeptide Y receptor Y1 antagonists | 21% of 1,200 active | inhibition, % at 3.6 µM | HEK293-CNG NPY-Y1, membrane potential fluorescence, cAMP; NPY challenge against isoproterenol-raised cAMP | shares compounds with NPY-Y1 antag; in the data active means inhibition above about 20%;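 further: 0% = vehicle with agonist plus stimulus and 100% = stimulus alone without agonist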
NPY2 antag ctr = antagonizes human NPY-Y2, counter-screen to NPY-Y1 antagonists; shares compounds with NPY-Y1 antag; HEK293 NPY-Y2 CNG membrane potential fluorescence, antagonism; cells given NPY, then isoproterenol; inhibition, % at 3.6 µM; 28% of 1,200 active; AID 1255;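 further: 0% = DMSO with agonist challenge and 100% = reference antagonist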
Starred values were filed as active, the others as inactive. Unless noted, no stated cut-off is given here; in the data, active means inhibition above about 17%; inactive means the rest.

Results for CCC(=O)N(CCc1ccccc1)Cc1cc2cc3c(cc2[nH]c1=O)OCO3 ?
EP2 antag: 11; EP2 modulator: -12; NPY-Y1 antag: 0; NPY-Y1 PAM-ag: 22; NPY-Y2 PAM-ag: 4; NPY Y2 blocker: 2

Results for CCN1CCN(c2nc(-c3ccccc3)nc3ccccc23)CC1 ?
EP2 antag: 4; EP2 modulator: -14; NPY-Y1 antag: 21*; NPY-Y1 PAM-ag: -36; NPY-Y2 PAM-ag: 1; NPY Y2 blocker: 5; NPY-Y1 ant conf: 10; NPY2 antag ctr: 6

Results for Cc1cc(C(=O)c2ccc(Cl)cc2)c(NC(=O)CCl)s1 ?
EP2 antag: 4; EP2 modulator: 20; NPY-Y1 antag: 2; NPY-Y1 PAM-ag: -13; NPY-Y2 PAM-ag: -1; NPY Y2 blocker: 2

How did COc1cc2cc(CN(Cc3ccccc3)C(C)=O)c(=O)[nH]c2cc1OC do in these assays?
EP2 antag: 7; EP2 modulator: -29

Results for c1ccc(CN(Cc2cccs2)C(c2cccs2)c2nnnn2C2CCCC2)cc1 (stereo not drawn) ?
EP2 antag: 8; EP2 modulator: 9; NPY-Y1 antag: 21*; NPY-Y1 PAM-ag: -15; NPY-Y2 PAM-ag: -18; NPY Y2 blocker: 16; NPY-Y1 ant conf: 17; NPY2 antag ctr: 6

What do the screens show for `COc1ccccc1CCNC(=O)CSc1ccc(-c2ccco2)nn1`?
EP2 antag: 5; EP2 modulator: -15; NPY-Y1 antag: 22*; NPY-Y1 PAM-ag: -16; NPY-Y2 PAM-ag: 1; NPY-Y1 ant conf: 2; NPY2 antag ctr: 2

Results for CCOC(=O)c1c(NC(=O)c2ccco2)n(C2CCCCC2)c2nc3ccccc3nc12 ?
EP2 antag: 11; EP2 modulator: 21; NPY-Y1 antag: 25*; NPY-Y1 PAM-ag: 3; NPY-Y2 PAM-ag: 8; NPY Y2 blocker: 10; NPY-Y1 ant conf: -3; NPY2 antag ctr: -2

How did c1ccc(-c2nc(Sc3ncnc4c3cnn4-c3ccccc3)n[nH]2)cc1 do in these assays?
EP2 modulator: -8; NPY-Y1 antag: 26*; NPY-Y1 PAM-ag: -51; NPY-Y2 PAM-ag: -33; NPY Y2 blocker: 6; NPY-Y1 ant conf: 7; NPY2 antag ctr: 9

What do the screens show for `COc1ccc(Oc2cn[nH]c2-c2ccc(O)cc2O)cc1`?
EP2 antag: 15; EP2 modulator: -26; NPY-Y1 antag: 61*; NPY-Y1 PAM-ag: -34; NPY-Y2 PAM-ag: 6; NPY Y2 blocker: 3; NPY-Y1 ant conf: 40*; NPY2 antag ctr: 2

How did CCCCN(CCCC)CC(O)COc1ccccc1C(=O)Nc1ccccc1 (stereo not drawn) do in these assays?
EP2 antag: -2; EP2 modulator: 4; NPY-Y1 antag: 46*; NPY-Y1 PAM-ag: -22; NPY-Y2 PAM-ag: -26; NPY-Y1 ant conf: 18; NPY2 antag ctr: 18*

What do the screens show for `O=C(COc1ccccc1Cl)Nc1cc(Cl)ccc1Oc1ccccc1`?
EP2 antag: 12; EP2 modulator: 46; NPY-Y1 antag: -1; NPY-Y1 PAM-ag: 16; NPY-Y2 PAM-ag: -4; NPY Y2 blocker: 0

How did Nc1cccc(S(=O)(=O)N2CCCCC2)c1 do in these assays?
EP2 antag: 6; EP2 modulator: -11

How did Cc1cccc(OCCNC(=O)c2ccc(Oc3ccc(C(F)(F)F)cc3[N+](=O)[O-])cc2)c1 do in these assays?
EP2 antag: 5; EP2 modulator: -33; NPY-Y1 antag: 22*; NPY-Y1 PAM-ag: -41; NPY-Y2 PAM-ag: -27; NPY Y2 blocker: 9; NPY-Y1 ant conf: 28*; NPY2 antag ctr: 15

What do the screens show for `Nc1ccccc1C(=O)NNc1ncc(C(F)(F)F)cc1Cl`?
EP2 antag: 6; EP2 modulator: -8; NPY-Y1 antag: 21*; NPY-Y1 PAM-ag: -80; NPY-Y2 PAM-ag: -28; NPY Y2 blocker: 5; NPY-Y1 ant conf: 5; NPY2 antag ctr: 8

What do the screens show for `CCCOc1ccc(C2C3=C(CCCC3=O)N(C)C3=C2C(=O)CCC3)cc1OC`?
EP2 antag: 13; EP2 modulator: -18

Results for COC(=O)c1c(NC(=O)c2ccc(Cl)cc2)sc(C(=O)N2CCCCC2)c1C ?
EP2 antag: 10; EP2 modulator: -54

How did COc1ccc(C2(O)CCN(CCNC(=O)Cc3ccc(F)cc3)CC2)cc1 do in these assays?
EP2 antag: 4; EP2 modulator: -24

How did O=C(Nc1ccccc1Br)c1cc2n(n1)C(C(F)(F)F)CC(c1ccco1)N2 (stereo not drawn) do in these assays?
EP2 antag: 8; EP2 modulator: -2

Results for O=S(=O)(Cc1ccccc1)N1CCN(C2CCCCCC2)CC1 ?
EP2 antag: 7; EP2 modulator: -40

Results for Cc1ccc(Nc2nc(N)nc(-c3oc4ccccc4c3C)n2)cc1 ?
EP2 antag: 10; EP2 modulator: 3; NPY-Y1 antag: 24*; NPY-Y1 PAM-ag: -19; NPY-Y2 PAM-ag: -30; NPY-Y1 ant conf: 6; NPY2 antag ctr: 30*

Results for Clc1ccc(OCCOCCN2CCc3ccccc3C2)c(Cl)c1 ?
EP2 antag: 10; EP2 modulator: -12; NPY-Y1 antag: 25*; NPY-Y1 PAM-ag: -28; NPY-Y2 PAM-ag: -16; NPY Y2 blocker: 10; NPY-Y1 ant conf: 8; NPY2 antag ctr: 8

What do the screens show for `CCN(CC)CCNCc1cc(Cl)ccc1OCc1ccccc1F`?
EP2 antag: 9; EP2 modulator: 8; NPY-Y1 antag: 24*; NPY-Y1 PAM-ag: -22; NPY-Y2 PAM-ag: 4; NPY-Y1 ant conf: 12; NPY2 antag ctr: 14

How did NCCOc1ccc(C23CC4CC(CC(C4)C2)C3)cc1 do in these assays?
EP2 antag: 3; EP2 modulator: -42; NPY-Y1 antag: 22*; NPY-Y1 PAM-ag: -34; NPY-Y2 PAM-ag: -14; NPY-Y1 ant conf: 21*; NPY2 antag ctr: 35*

Results for CSc1ccc(-c2nc3cnccn3c2Nc2ccc3c(c2)OCO3)cc1 ?
EP2 antag: 9; EP2 modulator: -66; NPY-Y1 antag: 28*; NPY-Y1 PAM-ag: 13; NPY-Y2 PAM-ag: 17; NPY Y2 blocker: 12; NPY-Y1 ant conf: 16; NPY2 antag ctr: 5

Results for Cc1cc(N)ccc1NC(=O)CSc1nnc(C2CCCCC2)n1-c1ccccc1 ?
EP2 antag: 8; EP2 modulator: 2

How did O=C(COC(=O)c1ccccc1Nc1ccccc1)c1ccccc1 do in these assays?
EP2 antag: 6; EP2 modulator: 23; NPY-Y1 antag: 7; NPY-Y1 PAM-ag: -29; NPY-Y2 PAM-ag: -18; NPY Y2 blocker: 3
